Experimental data as given in PMC8227600 (ACS Central Science, 2021).
Counter-ions that a name gives are not always drawn.

Legend:
HT22 cells [1] = experiment: Erastin-induced ferroptosis in HT22 cells; assay type: cell-based, mouse
Method in brief: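 HT22 cells were cotreated with Erastin and test compound, and cell viability was measured. A value was reported as not determined where viability was below 50% at 1.0 μM compound with Erastin.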

HT22 cells [2] = experiment: Ferroptosis induced by cysteine depletion, BSO or ML210 in HT22 cells; assay type: cell-based, mouse; settings: for cell death from cysteine depletion: cystine-free media 24 h, 0.5 μM 9a, 0.5 μM Fer-1 or 20 μM DFO
[3] = system: MCAO model of ischemic stroke; assay type: in vivo, rat; settings: for infarct volume (TTC staining): rat, in vivo
HT22 cells [4] = experiment: Lipid ROS; assay type: cell-based, mouse; settings: 3 h; for lipid ROS, oxidized BODIPY-C11 fluorescence intensity: 1 μM RSL3, 0.5 μM compound
Method in brief: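 HT22 cells were exposed to 1 μM RSL3 with or without 0.5 μM test compound or 0.5 μM Fer-1 for 3 h. Lipid ROS was detected with BODIPY-C11 (oxidized form, green) by confocal microscopy (Hoechst 33342 nuclei) and by flow cytometry. Cytosolic ROS was measured by flow cytometry with carboxy-H2DCFDA.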

HT22 cells [5] = experiment: RSL3-induced ferroptosis in HT22 cells; assay type: cell-based; settings: Mus musculus, HT-22, 24 h, read-out: EC50, inhibition of RSL3-induced death
HT22 cells [6] = experiment: Intracellular Fe^2+; assay type: cell-based, mouse; settings: 6 h; for fluorescence intensity of FerroOrange (free Fe^2+): 0.5 μM 9a or 50 μM DFO
Method in brief: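 Live HT22 cells were given 0.5 μM test compound or 50 μM DFO for 6 h, then imaged by confocal microscopy with the Fe2+ probe FerroOrange; nuclei were stained with Hoechst 33342. Lysosomal Fe2+ was scored as FerroOrange signal colocalised with LysoTracker Green per cell, about 100 cells per condition. Three independent experiments, mean ± SEM.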

NCOA4^383–522 [7] = biological target: T1, NCOA4^383–522 (Homo sapiens, UniProt Q13772); experiment: Pull-down of recombinant NCOA4^383–522; assay type: binding; settings: protein preincubated with 9a 1 h
T1 sequence (Q13772 383-522): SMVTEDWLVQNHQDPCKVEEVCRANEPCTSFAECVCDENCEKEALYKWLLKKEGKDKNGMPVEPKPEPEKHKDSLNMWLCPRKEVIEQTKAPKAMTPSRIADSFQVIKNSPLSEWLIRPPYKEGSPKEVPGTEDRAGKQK
Method in brief: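 Recombinant NCOA4 383–522 or FTH1 protein was pretreated with test compound or DMSO for 1 h. It was then incubated for 1 h with increasing concentrations of a biotinylated probe precoupled to streptavidin magnetic beads. Bead-bound protein was detected by silver staining and Western blotting.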

HT-1080 cells [8] = experiment: Ferroptosis induced by Erastin, RSL3, ML210 or GPX4 knockdown in HT-1080 cells; assay type: cell-based, human
Method in brief: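 HT-1080 cells were transfected for 12 h with scrambled siRNA (si-NC) or GPX4-targeting siRNA. Cells were then treated for 36 h with or without 0.5 μM test compound, 0.5 μM Fer-1 or 20 μM DFO. Viability was read by CCK-8. Values are mean ± SEM of three independent experiments.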

HT22 cells [9] = experiment: Non-ferroptotic cell death; assay type: cell-based, mouse
NCOA4^383–522 [10] = biological target: T1, NCOA4^383–522; experiment: Surface plasmon resonance binding to NCOA4^383–522
NCOA4 = biological target: T2, NCOA4 (Homo sapiens, UniProt Q13772); experiment: Biotin–streptavidin pull-down from HEK-293T lysates; assay type: binding; settings: lysate preincubated with 9a (20 μM) 6 h at 4 °C
T2 sequence (Q13772 1-614): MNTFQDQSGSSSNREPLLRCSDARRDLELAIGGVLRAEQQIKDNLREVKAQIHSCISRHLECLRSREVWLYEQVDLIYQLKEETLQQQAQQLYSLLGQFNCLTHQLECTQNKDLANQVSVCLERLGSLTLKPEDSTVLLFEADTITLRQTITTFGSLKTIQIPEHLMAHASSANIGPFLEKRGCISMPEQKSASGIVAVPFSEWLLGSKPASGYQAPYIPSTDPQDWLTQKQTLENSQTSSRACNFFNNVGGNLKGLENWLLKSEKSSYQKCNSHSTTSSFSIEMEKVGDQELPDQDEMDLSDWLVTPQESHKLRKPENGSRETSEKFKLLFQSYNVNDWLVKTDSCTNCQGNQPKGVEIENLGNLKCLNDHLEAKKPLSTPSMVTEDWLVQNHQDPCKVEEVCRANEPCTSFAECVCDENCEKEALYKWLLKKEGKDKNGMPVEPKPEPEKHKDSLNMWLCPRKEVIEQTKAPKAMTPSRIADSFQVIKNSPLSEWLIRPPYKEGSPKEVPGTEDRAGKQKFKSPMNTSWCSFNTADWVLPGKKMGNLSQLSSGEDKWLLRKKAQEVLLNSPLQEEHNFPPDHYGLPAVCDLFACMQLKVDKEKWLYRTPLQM
Method in brief: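 HEK-293T lysates expressing FTH1-Myc-His and NCOA4-Flag were pretreated with test compound or DMSO for 6 h at 4 °C. They were then incubated overnight at 4 °C with increasing concentrations of a biotinylated probe precoupled to streptavidin magnetic beads. Precipitates were pulled down with the beads and immunoblotted with anti-tag antibodies. Biotin-PEG3-N3 served as the negative-control probe.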

[11] = biological target: T3, NCOA4^383–522–FTH1 interaction (Homo sapiens, UniProt Q13772); experiment: ELISA for NCOA4^383–522–FTH1 protein-protein interaction; assay type: binding
T3 sequence (Q13772 383-522): T1 sequence (Q13772 383-522)
Method in brief: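 Test compound at the indicated concentrations was preincubated with recombinant NCOA4 383–522. Binding of NCOA4 383–522 to FTH1 was then monitored by ELISA to build a dose–response curve. Values are mean ± SEM of three independent experiments.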

PTGS2 mRNA = PTGS2 mRNA expression; assay type: cell-based, mouse; settings: 12 h
HT22 cells [12] = experiment: Intracellular GSH level and GPX4 expression in HT22 cells; assay type: cell-based, mouse; settings: 12 h
NCOA4–FTH1 interaction = biological target: T4, NCOA4–FTH1 interaction (Homo sapiens, UniProt Q13772); experiment: Coimmunoprecipitation of NCOA4 and FTH1 in cells; assay type: cell-based
T4 sequence (Q13772 1-614): T2 sequence (Q13772 1-614)

HT-1080 cells [13] = experiment: Lipid ROS in HT-1080 cells after GPX4 knockdown; assay type: cell-based, human; settings: 0.5 μM 9a, 36 h
HT22 cells [14] = experiment: LC3-II level; assay type: cell-based, mouse; settings: 6 h, Western blotting
ferritin = experiment: Ferritin protein level; assay type: cell-based, mouse; settings: 6 h

c1cc(-c2nc3ccc(N4CCCCC4)cc3[nH]2)cc(N2CCc3ccccc3C2)c1 [4c]
EC50 (HT22 cells [1]; Mus musculus, HT-22, 24 h): 1210 nM

CCOC(=O)c1ccc(NC2CCCCC2)c(N)c1 [Fer-1, Ferrostatin-1, reference compound]
cell death from cysteine depletion (HT22 cells [2]): significantly reduced the level of cell death
infarct volume (TTC staining) [3]: substantially reduced infarct volume
lipid ROS, oxidized BODIPY-C11 fluorescence intensity (HT22 cells [4]): remarkably decreased
EC50 (HT22 cells [1]; 1 μM Erastin, 24 h, CCK-8): 82 nM

COc1cccc2c1CN(c1cccc(-c3nc4ccc(N5CCN(C)CC5)cc4[nH]3)c1)CC2 [9f]
EC50 (HT22 cells [1]; Mus musculus, HT-22, 24 h): 330 nM

CN1CCN(c2ccc3nc(-c4cccc(N5CCc6ccccc6C5)c4)[nH]c3c2)CC1 [4a]
EC50 (HT22 cells [1]; Mus musculus, HT-22, 24 h): 500 nM

CCOc1ccc2c(c1)CCN(c1cccc(-c3nc4ccc(N5CCN(C)CC5)cc4[nH]3)c1)C2 [14a]
EC50 (HT22 cells [1]; Mus musculus, HT-22, 24 h): 510 nM

CC1CCN(c2ccc3nc(-c4cccc(N5CCc6ccccc6C5)c4)[nH]c3c2)CC1 [4b]
EC50 (HT22 cells [1]; Mus musculus, HT-22, 24 h): 640 nM

CCCOc1ccc2c(c1)CCN(c1cccc(-c3nc4ccc(N5CCN(C)CC5)cc4[nH]3)c1)C2 [14b]
EC50 (HT22 cells [1]; Mus musculus, HT-22, 24 h): 390 nM

Cc1ccc2c(c1)CN(c1cccc(-c3nc4ccc(N5CCN(C)CC5)cc4[nH]3)c1)CC2 [9e]
EC50 (HT22 cells [1]; Mus musculus, HT-22, 24 h): 770 nM

CC(C)Oc1ccc2c(c1)CCN(c1cccc(-c3nc4ccc(N5CCN(C)CC5)cc4[nH]3)c1)C2 [14c]
EC50 (HT22 cells [1]; Mus musculus, HT-22, 24 h): 530 nM

C#CCOc1ccc2c(c1)CCN(c1cccc(-c3nc4ccc(N5CCN(C)CC5)cc4[nH]3)c1)C2 [14d]
EC50 (HT22 cells [5]): 690 nM
EC50 (HT22 cells [1]; Mus musculus, HT-22, 24 h): 880 nM

CC(=O)N(O)CCCCCNC(=O)CCC(=O)N(O)CCCCCNC(=O)CCC(=O)N(O)CCCCCN [DFO, Deferoxamine mesylate, reference compound]
fluorescence intensity of FerroOrange (free Fe^2+) (HT22 cells [6]): significantly decreased
cell death from cysteine depletion (HT22 cells [2]): significantly reduced the level of cell death
EC50 (HT22 cells [1]; Mus musculus, HT-22, 24 h): 5750 nM

CN1CCN(c2ccc3nc(-c4cccc(N5CCc6cc(F)ccc6C5)c4)[nH]c3c2)CC1 [9a]
fluorescence intensity of FerroOrange (free Fe^2+) (HT22 cells [6]): significantly decreased
Fe^2+ in lysosomes (FerroOrange colocalized with LysoTracker Green) (HT22 cells [6]; 0.5 μM 9a): diminished
competition of Biotin-14d binding to NCOA4^383–522 (NCOA4^383–522 [7]): blocked
ferroptosis induced by Erastin, RSL3, or ML210 (HT-1080 cells [8]; inducers 1 μM, 24 h): inhibited ferroptosis
ferroptosis induced by knockdown of GPX4 (HT-1080 cells [8]; si-GPX4 12 h, then 0.5 μM 9a 36 h): significantly suppressed ferroptosis
staurosporine (STS)-induced apoptosis (HT22 cells [9]; 0.5 μM STS, 24 h): cannot inhibit
hydrogen peroxide (H2O2)-induced necrosis (HT22 cells [9]; 2 mM H2O2, 12 h): cannot inhibit
TNF-α/SM-164/zVAD-fmk-induced necroptosis (HT22 cells [9]; 12 h): cannot inhibit
Kd (NCOA4^383–522 [10]): 7480 nM
BSO-induced ferroptosis (HT22 cells [2]; 100 μM BSO, 12 h): dose-dependently prevented cell death
ML210-induced ferroptosis (HT22 cells [2]; ML210 10 μM, 24 h): ferroptosis inhibitory behavior similar to those of Fer-1 and DFO
cell death from cysteine depletion (HT22 cells [2]): significantly reduced the level of cell death
competition of Biotin-14d binding to NCOA4 (NCOA4): competitively inhibited
IC50 [11]: 3260 nM
RSL3-induced PTGS2 mRNA expression (PTGS2 mRNA): dose-dependently inhibited the upregulation of PTGS2 expression
intracellular GSH level (HT22 cells [12]): did not change
GPX4 expression (HT22 cells [12]; immunoblot): did not change
4-hydroxynonenal (4-HNE) level in the lesioned hemisphere ([3]; 10 mg/kg i.p.): reduced
PTGS2 gene expression in the lesioned hemisphere ([3]; 10 mg/kg i.p.): significantly decreased
malondialdehyde (MDA) level in the lesioned hemisphere ([3]; 10 mg/kg i.p.): reduced
neurological deficits (Longa test) ([3]; 10 mg/kg i.p., 24 h after MCAO and reperfusion): improved neurological deficits
percentage of injured neurons in the cortex (Nissl staining) ([3]; 10 mg/kg i.p., lesioned hemisphere): reduced the percentage of injured neurons in the cortex
infarct volume (TTC staining) [3]: substantially reduced infarct volume
lipid ROS, oxidized BODIPY-C11 fluorescence intensity (HT22 cells [4]): remarkably decreased
RSL3-induced cytosolic ROS accumulation (HT22 cells [4]; carboxy-H2DCFDA, flow cytometry): suppressed by 9a in a dose-dependent manner
NCOA4–FTH1 interaction, co-IP of FTH1-Myc-His and NCOA4-Flag (NCOA4–FTH1 interaction; HEK-293T cells, 16 h treatment): substantially impaired
endogenous NCOA4–FTH1 interaction, co-IP (NCOA4–FTH1 interaction; HT-1080 cells, 6 h): inhibited the endogenous NCOA4 interaction with FTH1
lipid ROS accumulation induced by knockdown of GPX4 (HT-1080 cells [13]): inhibited lipid ROS accumulation
EC50 (HT22 cells [1]; Mus musculus, HT-22, 24 h): 290 nM
LC3-II level (HT22 cells [14]): no ability to induce an increase in the LC3-II level
mRNA expressions of FTH1 and FTL (ferritin; 0.5 μM 9a, qPCR): did not change
protein level of ferritin (ferritin; Western blotting): increased in a dose-dependent manner
